Results on 17 molecules are retold here after the M2OR odorant receptor database.

Conditions in all cases: stereoisomer not certain
One test concerns the target T1, UniProt Q8VGX3.
T1 sequence (whole entry): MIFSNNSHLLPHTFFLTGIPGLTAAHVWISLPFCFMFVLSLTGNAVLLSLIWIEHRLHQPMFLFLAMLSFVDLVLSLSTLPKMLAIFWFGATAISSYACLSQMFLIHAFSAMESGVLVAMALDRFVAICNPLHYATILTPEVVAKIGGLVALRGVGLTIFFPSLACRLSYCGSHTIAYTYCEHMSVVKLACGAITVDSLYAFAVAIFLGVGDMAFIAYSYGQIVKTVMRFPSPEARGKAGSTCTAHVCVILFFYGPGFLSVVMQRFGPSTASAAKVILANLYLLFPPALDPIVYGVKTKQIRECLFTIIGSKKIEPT
The method, boiled down: (§1)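 Values were gathered from published papers (main text and supplementary material), with extra details requested from the original authors when needed, and checked for typos and inconsistencies. Each receptor–molecule pair is called responsive (active) if the original authors judged the measured signal statistically different from baseline, and non-responsive (inactive) otherwise. Assay methods varied by source, often transient mammalian cell-line luciferase assays. Recorded details include cell line, G-protein, co-transfected protein and tags.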

In another test the target is T2, UniProt Q8VGX5.
T2 sequence (whole entry): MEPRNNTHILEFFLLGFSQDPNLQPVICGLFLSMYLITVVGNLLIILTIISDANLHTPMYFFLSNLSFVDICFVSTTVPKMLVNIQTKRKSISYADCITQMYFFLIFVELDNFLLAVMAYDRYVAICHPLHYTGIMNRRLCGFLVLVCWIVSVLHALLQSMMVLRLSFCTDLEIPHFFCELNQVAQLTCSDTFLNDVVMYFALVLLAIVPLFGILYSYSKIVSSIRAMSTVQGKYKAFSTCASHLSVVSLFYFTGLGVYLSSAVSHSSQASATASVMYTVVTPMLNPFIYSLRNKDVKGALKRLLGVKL
The procedure, abridged: as §1

For another test, the target named is T3, UniProt Q8VGZ2.
T3 sequence (whole entry): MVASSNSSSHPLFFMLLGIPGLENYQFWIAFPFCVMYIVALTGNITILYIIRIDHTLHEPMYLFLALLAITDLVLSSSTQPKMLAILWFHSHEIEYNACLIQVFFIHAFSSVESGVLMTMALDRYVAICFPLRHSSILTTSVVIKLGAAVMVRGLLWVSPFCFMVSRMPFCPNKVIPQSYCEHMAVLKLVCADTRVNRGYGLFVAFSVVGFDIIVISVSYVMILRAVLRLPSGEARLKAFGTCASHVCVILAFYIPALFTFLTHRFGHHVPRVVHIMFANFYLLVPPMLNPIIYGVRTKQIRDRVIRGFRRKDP
The method, boiled down:
as §1

Another test concerns the target T4, UniProt Q8VGZ7.
T4 sequence (whole entry): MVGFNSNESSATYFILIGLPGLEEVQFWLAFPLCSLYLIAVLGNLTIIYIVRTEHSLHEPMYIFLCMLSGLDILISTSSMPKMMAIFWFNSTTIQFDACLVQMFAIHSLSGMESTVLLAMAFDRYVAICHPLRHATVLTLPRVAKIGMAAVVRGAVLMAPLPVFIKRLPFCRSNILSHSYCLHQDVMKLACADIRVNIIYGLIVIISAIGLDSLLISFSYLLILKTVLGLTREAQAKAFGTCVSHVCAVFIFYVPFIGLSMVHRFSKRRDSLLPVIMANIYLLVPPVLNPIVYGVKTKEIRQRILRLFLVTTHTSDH
The method, boiled down: as §1

A further test has as its target T5, UniProt Q8VH16.
T5 sequence (whole entry): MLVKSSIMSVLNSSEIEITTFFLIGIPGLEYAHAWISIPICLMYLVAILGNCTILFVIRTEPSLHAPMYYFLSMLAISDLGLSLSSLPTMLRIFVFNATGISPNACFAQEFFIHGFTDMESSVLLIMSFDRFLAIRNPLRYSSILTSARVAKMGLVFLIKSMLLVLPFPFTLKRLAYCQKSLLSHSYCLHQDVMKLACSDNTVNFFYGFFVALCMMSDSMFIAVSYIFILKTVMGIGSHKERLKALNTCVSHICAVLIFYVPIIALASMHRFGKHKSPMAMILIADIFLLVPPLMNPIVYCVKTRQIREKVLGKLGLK
The procedure, abridged:
as §1

For a further test, the target named is T6, UniProt Q8VH20.
T6 sequence (whole entry): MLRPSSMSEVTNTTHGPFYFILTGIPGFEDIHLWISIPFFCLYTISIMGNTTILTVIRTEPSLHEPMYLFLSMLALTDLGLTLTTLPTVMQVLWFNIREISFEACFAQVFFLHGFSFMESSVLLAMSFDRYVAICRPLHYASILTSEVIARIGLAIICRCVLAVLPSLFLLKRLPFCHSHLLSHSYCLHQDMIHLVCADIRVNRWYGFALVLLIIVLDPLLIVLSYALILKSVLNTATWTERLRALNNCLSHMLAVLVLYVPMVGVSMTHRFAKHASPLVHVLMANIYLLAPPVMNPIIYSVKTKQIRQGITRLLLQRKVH
The procedure, abridged: as §1

A further test deals with T7, UniProt Q8VGX8.
T7 sequence (whole entry): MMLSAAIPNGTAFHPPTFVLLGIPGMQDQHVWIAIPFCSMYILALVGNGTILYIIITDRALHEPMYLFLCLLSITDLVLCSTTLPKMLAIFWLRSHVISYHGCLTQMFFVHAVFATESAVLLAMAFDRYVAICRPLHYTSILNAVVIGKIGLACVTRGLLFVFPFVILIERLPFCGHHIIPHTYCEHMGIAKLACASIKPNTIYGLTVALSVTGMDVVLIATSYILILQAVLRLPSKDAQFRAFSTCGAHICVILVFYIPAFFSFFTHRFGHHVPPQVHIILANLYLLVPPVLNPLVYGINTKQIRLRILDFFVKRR
The method, boiled down:
as §1

In the next test the target is T8, UniProt Q8VGY6.
T8 sequence (whole entry): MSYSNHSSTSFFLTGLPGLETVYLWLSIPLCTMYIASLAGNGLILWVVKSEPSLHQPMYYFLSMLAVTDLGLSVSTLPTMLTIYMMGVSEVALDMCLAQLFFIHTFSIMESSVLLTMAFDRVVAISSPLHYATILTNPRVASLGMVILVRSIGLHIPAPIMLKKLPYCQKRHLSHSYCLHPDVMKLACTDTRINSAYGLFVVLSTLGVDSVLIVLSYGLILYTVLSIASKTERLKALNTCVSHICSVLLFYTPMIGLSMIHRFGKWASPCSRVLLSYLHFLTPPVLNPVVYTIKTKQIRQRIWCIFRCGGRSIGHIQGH
The procedure, abridged: as §1

For the next test, the target named is T9, UniProt Q8VH10.
T9 sequence (whole entry): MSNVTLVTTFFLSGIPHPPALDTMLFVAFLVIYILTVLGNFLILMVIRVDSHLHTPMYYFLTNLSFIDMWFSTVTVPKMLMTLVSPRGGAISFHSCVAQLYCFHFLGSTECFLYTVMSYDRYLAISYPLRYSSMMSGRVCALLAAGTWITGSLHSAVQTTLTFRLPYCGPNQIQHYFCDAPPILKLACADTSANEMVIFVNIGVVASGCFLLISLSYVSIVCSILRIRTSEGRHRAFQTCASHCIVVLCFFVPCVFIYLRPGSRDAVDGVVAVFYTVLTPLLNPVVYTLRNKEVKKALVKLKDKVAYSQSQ
The method, boiled down: as §1

The next test deals with UniProt Q8VH18. The procedure, abridged:
as §1

Sequence of UniProt Q8VH18 (Q8VH18 as listed by the source): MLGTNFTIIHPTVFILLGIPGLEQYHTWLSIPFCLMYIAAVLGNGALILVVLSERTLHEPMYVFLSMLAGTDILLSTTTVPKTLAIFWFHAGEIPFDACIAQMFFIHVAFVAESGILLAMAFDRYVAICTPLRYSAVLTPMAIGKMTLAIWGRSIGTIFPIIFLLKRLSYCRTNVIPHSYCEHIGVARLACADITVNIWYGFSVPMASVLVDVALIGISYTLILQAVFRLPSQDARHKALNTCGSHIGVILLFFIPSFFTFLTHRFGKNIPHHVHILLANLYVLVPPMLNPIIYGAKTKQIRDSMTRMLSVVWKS

With `O=CC=Cc1ccccc1`, the “odorant receptor agonist call” value in the test with UniProt Q8VGX3, in the test with UniProt Q8VGX5, with UniProt Q8VGZ2, with UniProt Q8VGZ7, with UniProt Q8VH16 and with UniProt Q8VH20 was “inactive” in each case.

For the molecule `C=CCOC(=O)Cc1ccccc1`, the “odorant receptor agonist call” value with UniProt Q8VGX3, with UniProt Q8VGX8, with UniProt Q8VGY6, in the test with UniProt Q8VGZ2, with UniProt Q8VGZ7 and with UniProt Q8VH16 was “inactive” in each case. The “odorant receptor agonist call” value with UniProt Q8VH20 was “inactive”. The “odorant receptor agonist call” value with UniProt Q8VGX5 and in the test with UniProt Q8VH10 was “active” throughout.

Consider `O=Cc1ccccc1`, for which the “odorant receptor agonist call” value with UniProt Q8VGX3, with UniProt Q8VGX5, in the test with UniProt Q8VGZ2, in the test with UniProt Q8VGZ7, with UniProt Q8VH16 and with UniProt Q8VH20 was “inactive” throughout.

On to `CSSC`, for which the “odorant receptor agonist call” value in the test with UniProt Q8VGX3, in the test with UniProt Q8VGX5, with UniProt Q8VGZ2, with UniProt Q8VGZ7, in the test with UniProt Q8VH16 and with UniProt Q8VH20 was “inactive” throughout.

`C=CCc1ccccc1`: the “odorant receptor agonist call” value with UniProt Q8VGX5, in the test with UniProt Q8VGX8, with UniProt Q8VGY6, with UniProt Q8VGZ2, in the test with UniProt Q8VGZ7 and with UniProt Q8VH10 was “inactive” each time. The “odorant receptor agonist call” value in the test with UniProt Q8VH20 is “inactive”.

On to `C=C(C)C1CC=C(C=O)CC1` (stereo unspecified), for which the “odorant receptor agonist call” value with UniProt Q8VGX3, with UniProt Q8VGX5, with UniProt Q8VGZ2, with UniProt Q8VGZ7, with UniProt Q8VH16 and with UniProt Q8VH20 was “inactive” each time.

Regarding `O=Cc1ccc2c(c1)OCO2`, the “odorant receptor agonist call” value with UniProt Q8VGX3, with UniProt Q8VGZ2, with UniProt Q8VGZ7, with UniProt Q8VH16 and with UniProt Q8VH20 was “inactive” each time. For the same molecule, the “odorant receptor agonist call” value in the test with UniProt Q8VGX5 is “active”.

Take `CCCCC(Br)C(=O)O` (stereo unspecified): the “odorant receptor agonist call” value in the test with UniProt Q8VGX3, in the test with UniProt Q8VGX5, with UniProt Q8VGZ2, in the test with UniProt Q8VGZ7 and with UniProt Q8VH16 was “inactive” throughout. The “odorant receptor agonist call” value with UniProt Q8VH20 was “active”.

Take `O=C(O)CCCCCCCBr`: the “odorant receptor agonist call” value with UniProt Q8VGX8 and with UniProt Q8VH18 was “active” each time.

On to `CCC1CCC(=O)O1` (stereo unspecified), for which the “odorant receptor agonist call” value with UniProt Q8VGX5, with UniProt Q8VGX8, with UniProt Q8VGY6, with UniProt Q8VGZ2, with UniProt Q8VGZ7 and with UniProt Q8VH10 was “inactive” throughout. The “odorant receptor agonist call” value with UniProt Q8VH20 was “inactive”.

For the molecule `CCCCCCC(Br)C(=O)O` (stereo unspecified), the “odorant receptor agonist call” value with UniProt Q8VGX3, with UniProt Q8VGX5, in the test with UniProt Q8VGZ2, in the test with UniProt Q8VGZ7 and with UniProt Q8VH16 was “inactive” throughout. In addition, the “odorant receptor agonist call” value with UniProt Q8VH20 is “active”.

`O=c1cc(O)c2ccccc2o1`: the “odorant receptor agonist call” value with UniProt Q8VGX3, in the test with UniProt Q8VGX5, in the test with UniProt Q8VGX8, in the test with UniProt Q8VGY6, with UniProt Q8VGZ2 and with UniProt Q8VGZ7 was “inactive” each time. Further, the “odorant receptor agonist call” value with UniProt Q8VH10, with UniProt Q8VH16 and with UniProt Q8VH20 was “inactive” each time.

Take `CC(C=O)Cc1ccc2c(c1)OCO2` (stereo unspecified): the “odorant receptor agonist call” value in the test with UniProt Q8VGX3, with UniProt Q8VGZ2, with UniProt Q8VGZ7, in the test with UniProt Q8VH16 and with UniProt Q8VH20 was “inactive” each time. Besides, the “odorant receptor agonist call” value with UniProt Q8VGX5 was “active”.

Consider `COc1ccc(C=O)cc1`, for which the “odorant receptor agonist call” value with UniProt Q8VGX3, with UniProt Q8VGX5, with UniProt Q8VGZ2, with UniProt Q8VGZ7, in the test with UniProt Q8VH16 and with UniProt Q8VH20 was “inactive” in each case.

On to `Cc1ccc(OC(=O)Cc2ccccc2)cc1`, for which the “odorant receptor agonist call” value in the test with UniProt Q8VGX3, with UniProt Q8VGX5, in the test with UniProt Q8VGZ2, with UniProt Q8VGZ7 and in the test with UniProt Q8VH16 was “inactive” throughout. For the same molecule, the “odorant receptor agonist call” value with UniProt Q8VH20 is “active”.

As to `OCc1ccc2c(c1)OCO2`, the “odorant receptor agonist call” value in the test with UniProt Q8VGX3, with UniProt Q8VGX5, in the test with UniProt Q8VGZ2, with UniProt Q8VGZ7, with UniProt Q8VH16 and with UniProt Q8VH20 was “inactive” in each case.

As for `Oc1ccccc1Br`, the “odorant receptor agonist call” value in the test with UniProt Q8VGX3, in the test with UniProt Q8VGX5, with UniProt Q8VGZ2, with UniProt Q8VGZ7, with UniProt Q8VH16 and with UniProt Q8VH20 was “inactive” each time.
